Data published in PMC12541585 (Acta Pharmaceutica Sinica. B, 2025).

Test system: MDA-MB-231 xenograft
Test: MDA-MB-231 xenograft model
Format: in vivo, BALB/c nude mice
Settings: immunohistochemical staining of MDA-MB-231 tumors, vs control group
How it was run: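 Female nude mice received 5×10^6 MDA-MB-231 cells in 100 μL Matrigel/PBS (1:1) subcutaneously into the right flank. At ≥80 mm³, mice were randomised into five groups, each dosed intraperitoneally every three days: test compound at 0.1, 0.5 or 1 mg/kg, paclitaxel 4 mg/kg, or PBS. Excised tumour sections were stained with anti-CXCR4 (1:100, 4 °C overnight), then HRP secondary (30 min) and DAB.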

## CC(=O)O[C@H]1C(=O)[C@@]2(C)[C@H]([C@H](OC(=O)c3ccccc3)[C@]3(O)C[C@H](OC(=O)[C@H](O)[C@@H](NC(=O)c4ccccc4)c4ccccc4)C(C)=C1C3(C)C)[C@]1(OC(C)=O)CO[C@@H]1C[C@@H]2O [PTX, Paclitaxel]
  proportion of CXCR4-positive cells in tumor tissue: little effect
